Drawing on PubChem BioAssay, this text covers GFP response vs DMSO, GFP response relative to DMSO and GFP response, % of DMSO for 15 molecules.

The structures appear in SMILES notation. Calls of active or inactive are those of the source.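 The calls were made as follows, unless noted: active = GFP response above 150% of the DMSO level; inconclusive = fewer than 70 events counted for a yeast strain; inactive = the rest.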

A short description of experiment [1]: hit retest on RPL19A-GFP reporter strain – cell-based, S. cerevisiae, flow cytometry, cherry picks, mother/daughter gates, confirmation (AID 2270;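 active = GFP response below 50% of the DMSO control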). To be noted: 3 h, at 10 µM, stronger effect = lower value, 100 = same GFP as DMSO wells. (In general: Flow cytometry measures light scatter and fluorescence of single cells or particles in a stream.)
Experiment [2] in a line: yeast TOR pathway reporter LAP4-GFP change – cell-based, cherry picks, flow cytometry, mother/daughter gates, confirmation (AID 2271;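 active = GFP response above 150% of the DMSO control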;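 also: ratio of sample to DMSO plate mean so 100% equals DMSO level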). The settings on record: S. cerevisiae LAP4-GFP strain, 3 h, at 10 µM, stronger effect = higher value, 100 means same as DMSO control. An outline of the steps: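 System: GFP-fusion yeast strain | Input: Yeast cells seeded at OD600 of 0.2 | Technique: HT flow cytometry, GFP fluorescence channel | Read-out: % GFP response vs DMSO | Dosing: Single test-compound dose, 10 µM final | Controls: Positive rapamycin (400 ng/mL), negative DMSO | Times: 3 h treatment at 30 °C with rotation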

Experiment [3] can be described thus: TOR pathway reporter MEP2-GFP, retest of hits – S. cerevisiae, flow cytometry GFP, cherry picks, confirmation (AID 2272;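 active = GFP response above 150% of the DMSO control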;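 also: ratio of well signal to plate DMSO mean so 100% equals DMSO level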). The settings on record: S. cerevisiae MEP2-GFP strain, 3 h, at 10 µM, stronger effect = higher value.
Experiment [4] in a line: yeast AGP1-GFP fluorescence change, single-dose – cell-based, flow cytometry, S. cerevisiae, cherry picks, confirmation (AID 2273).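 Also: median GFP channel fluorescence over the whole cell population gate.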 The settings on record: S. cerevisiae AGP1-GFP strain, 3 h, at 10 µM.
Experiment [5] can be described thus: TOR pathway CIT2 reporter hit retest – S. cerevisiae, GFP fusion, cherry picks, mother/daughter gates, confirmation (AID 2274). To be noted: S. cerevisiae CIT2-GFP strain, flow cytometry, 3 h, at 10 µM, stronger effect = higher value.
Where [6] appears, read: measured here: daughter cell gate.
The mark [7] stands for this setting: measured here: mother cell gate.
Where [8] appears, read: measured here: daughter cell gate response.
Where [9] appears, read: measured here: mother cell gate response.

Take `COc1ccc(C(=O)/C=C2/C(=O)Nc3ccccc32)c(OC)c1`: the GFP response vs DMSO in experiment [1] is 99.5% (inactive); in experiment [1] (setting [6]), 96.7%; in experiment [1] (setting [7]) it was 95.2%; in experiment [3], 97.8% (inactive). Also, the GFP response relative to DMSO was 136% (inactive) in experiment [2], 123% in experiment [2] (setting [8]) and 139% in experiment [2] (setting [9]). In addition, the GFP response, % of DMSO in experiment [4] was 99.2% (inactive); in experiment [5] it was 82.2% (inactive); in experiment [5] (setting [6]), 83.4%; in experiment [5] (setting [7]), 77.3%.

Regarding `Cc1ccc2c(c1)c1c(c(=O)n(-c3ccccc3C)c(=O)n1CC(=O)NCC1CCCO1)n2C` (stereo not given), the GFP response vs DMSO in experiment [1] was 98.4% (inactive); in experiment [1] (setting [6]) it was 99.9%; in experiment [1] (setting [7]), 97.2%; in experiment [3] it was 100% (inactive). The GFP response relative to DMSO was 102% (inactive) in experiment [2], 101% in experiment [2] (setting [8]) and 101% in experiment [2] (setting [9]). Also, the GFP response, % of DMSO in experiment [4] is 98.3% (inactive); in experiment [5], 103% (inactive); in experiment [5] (setting [6]) it was 103%; in experiment [5] (setting [7]), 102%.

`CCCOc1ccc(C(=O)NNC(=S)NC(=O)CC)cc1`: the GFP response vs DMSO in experiment [1] is 126% (inactive); in experiment [1] (setting [6]), 103%; in experiment [1] (setting [7]) it was 117%; in experiment [3], 139% (inactive). In addition, the GFP response relative to DMSO in experiment [2] is 181% (active); in experiment [2] (setting [8]), 120%; in experiment [2] (setting [9]), 169%. Besides, the GFP response, % of DMSO is 130% (inactive) in experiment [4], 132% (inactive) in experiment [5], 121% in experiment [5] (setting [6]) and 117% in experiment [5] (setting [7]).

As to `CC1(C)CC(=O)C2=C(C1)OC1=C(C(=O)CC(C)(C)C1)C2c1ccc(O)cc1O`, the GFP response vs DMSO is 104% (inactive) in experiment [1], 105% in experiment [1] (setting [6]), 99.8% in experiment [1] (setting [7]) and 97.8% (inactive) in experiment [3]. The GFP response relative to DMSO was 143% (inactive) in experiment [2], 139% in experiment [2] (setting [8]) and 143% in experiment [2] (setting [9]). Moreover, the GFP response, % of DMSO was 96.3% (inactive) in experiment [4], 95.2% (inactive) in experiment [5], 103% in experiment [5] (setting [6]) and 89.1% in experiment [5] (setting [7]).

With `CC1CN(c2nc3ccccn3c(=O)c2/C=C(\C#N)C(N)=O)CC(C)O1` (stereo not given), the GFP response vs DMSO in experiment [1] is 97.8% (inactive); in experiment [1] (setting [6]), 97.3%; in experiment [1] (setting [7]), 95.8%; in experiment [3] it was 106% (inactive). The GFP response relative to DMSO in experiment [2] is 96.5% (inactive); in experiment [2] (setting [8]) it was 99%; in experiment [2] (setting [9]), 95.4%. In addition, the GFP response, % of DMSO was 99.5% (inactive) in experiment [4], 101% (inactive) in experiment [5], 99.3% in experiment [5] (setting [6]) and 103% in experiment [5] (setting [7]).

Regarding `COc1ccc(C(=O)ON=C2CCN(c3ccc([N+](=O)[O-])cc3)CC2)cc1`, the GFP response vs DMSO in experiment [1] was 97.6% (inactive); in experiment [1] (setting [6]) it was 97.5%; in experiment [1] (setting [7]) it was 97.6%; in experiment [3] it was 97.5% (inactive). The figures for the GFP response relative to DMSO in experiment [2], in experiment [2] (setting [8]) and in experiment [2] (setting [9]) were 117% (inactive), 107% and 118%, respectively. Moreover, the GFP response, % of DMSO is 76.1% (inactive) in experiment [4], 108% (inactive) in experiment [5], 104% in experiment [5] (setting [6]) and 108% in experiment [5] (setting [7]).

Take `CC(C)(C)NC(=O)CN(C(=O)CCC(=O)Nc1nccs1)c1ccc(F)cc1`: the GFP response vs DMSO was 101% (inactive) in experiment [1], 100% in experiment [1] (setting [6]), 101% in experiment [1] (setting [7]) and 105% (inactive) in experiment [3]. In addition, the GFP response relative to DMSO in experiment [2] is 98.2% (inactive); in experiment [2] (setting [8]) it was 95.9%; in experiment [2] (setting [9]), 98.4%. For the same molecule, the GFP response, % of DMSO in experiment [4] was 101% (inactive); in experiment [5], 102% (inactive); in experiment [5] (setting [6]), 99.2%; in experiment [5] (setting [7]), 101%.

In the case of `O=C(NCCCSc1ccccc1)c1cc(Br)ccc1O`, the GFP response vs DMSO in experiment [1] is 97.8% (inactive); in experiment [1] (setting [6]), 97.1%; in experiment [1] (setting [7]), 99.2%; in experiment [3] it was 100% (inactive). Further, the GFP response relative to DMSO in experiment [2] is 106% (inactive); in experiment [2] (setting [8]) it was 104%; in experiment [2] (setting [9]) it was 108%. Moreover, the GFP response, % of DMSO was 93.3% (inactive) in experiment [4], 98.3% (inactive) in experiment [5], 99.1% in experiment [5] (setting [6]) and 99.7% in experiment [5] (setting [7]).

As for `O=C(c1ccccn1)c1conc1C(=O)c1ccc(Br)cc1`, the GFP response vs DMSO is 98.2% (inactive) in experiment [1], 93.9% in experiment [1] (setting [6]), 102% in experiment [1] (setting [7]) and 153% (inactive) in experiment [3]. The GFP response relative to DMSO in experiment [2] was 204% (active); in experiment [2] (setting [8]) it was 159%; in experiment [2] (setting [9]), 213%. For the same molecule, the GFP response, % of DMSO in experiment [4] was 105% (inactive); in experiment [5], 139% (inactive); in experiment [5] (setting [6]), 126%; in experiment [5] (setting [7]), 147%.

As to `O=[N+]([O-])c1cc(C(F)(F)F)ccc1NCCc1ccccn1`, the GFP response vs DMSO was 98.8% (inactive) in experiment [1], 99.3% in experiment [1] (setting [6]), 99.7% in experiment [1] (setting [7]) and 102% (inactive) in experiment [3]. The GFP response relative to DMSO in experiment [2] was 96.5% (inactive); in experiment [2] (setting [8]) it was 92.2%; in experiment [2] (setting [9]) it was 96.5%. The GFP response, % of DMSO in experiment [4] is 98.9% (inactive); in experiment [5], 106% (inactive); in experiment [5] (setting [6]) it was 106%; in experiment [5] (setting [7]), 106%.

As for `O=C(Cc1ccc(-c2ccccc2)cc1)OCC(=O)N1CCCC1=O`, the GFP response vs DMSO in experiment [1] was 96.5% (inactive); in experiment [1] (setting [6]), 93.9%; in experiment [1] (setting [7]), 97.2%; in experiment [3], 97.8% (inactive). For the same molecule, the GFP response relative to DMSO in experiment [2] was 112% (inactive); in experiment [2] (setting [8]) it was 111%; in experiment [2] (setting [9]), 114%. Also, the GFP response, % of DMSO in experiment [4] was 96.3% (inactive); in experiment [5] it was 91.3% (inactive); in experiment [5] (setting [6]), 89.9%; in experiment [5] (setting [7]), 91.2%.

In the case of `COc1ccc(NC2=C(Cl)C(=O)N(CCc3ccccc3)C2=O)cc1`, the GFP response vs DMSO was 98.7% (inactive) in experiment [1], 99.3% in experiment [1] (setting [6]), 99.2% in experiment [1] (setting [7]) and 104% (inactive) in experiment [3]. The GFP response relative to DMSO in experiment [2] was 97.7% (inactive); in experiment [2] (setting [8]), 99.3%; in experiment [2] (setting [9]), 96.5%. For the same molecule, the GFP response, % of DMSO in experiment [4] is 103% (inactive); in experiment [5] it was 102% (inactive); in experiment [5] (setting [6]), 102%; in experiment [5] (setting [7]), 103%.

As to `COc1ccc(/C=N/c2c(-c3ccco3)nc3ccccn23)cc1OC`, the GFP response vs DMSO in experiment [1] is 97.8% (inactive); in experiment [1] (setting [6]) it was 98.5%; in experiment [1] (setting [7]), 98.6%; in experiment [3] it was 102% (inactive). Besides, the results for the GFP response relative to DMSO in experiment [2], in experiment [2] (setting [8]) and in experiment [2] (setting [9]) were 95.3% (inactive), 96.5% and 93.6%, respectively. Moreover, the GFP response, % of DMSO in experiment [4] was 98.9% (inactive); in experiment [5], 101% (inactive); in experiment [5] (setting [6]), 100%; in experiment [5] (setting [7]), 100%.

For `O=C1c2ccsc2SCCN1Cc1c(Cl)cccc1Cl`, the GFP response vs DMSO in experiment [1] is 102% (inactive); in experiment [1] (setting [6]), 99.2%; in experiment [1] (setting [7]), 102%; in experiment [3], 93.5% (inactive). The values for the GFP response relative to DMSO in experiment [2], in experiment [2] (setting [8]) and in experiment [2] (setting [9]) were 98.7% (inactive), 97.2% and 102%, respectively. Besides, the GFP response, % of DMSO in experiment [4] is 93.9% (inactive); in experiment [5], 103% (inactive); in experiment [5] (setting [6]), 101%; in experiment [5] (setting [7]), 104%.

Take `CCOC(=O)C1CCCN(C(=O)c2ccc(-c3ccc([N+](=O)[O-])cc3)o2)C1` (stereo not given): the GFP response vs DMSO is 99.8% (inactive) in experiment [1], 100% in experiment [1] (setting [6]), 98.4% in experiment [1] (setting [7]) and 103% (inactive) in experiment [3]. Moreover, the GFP response relative to DMSO in experiment [2] is 101% (inactive); in experiment [2] (setting [8]), 101%; in experiment [2] (setting [9]) it was 101%. Besides, the GFP response, % of DMSO in experiment [4] was 99.3% (inactive); in experiment [5], 100% (inactive); in experiment [5] (setting [6]) it was 97.6%; in experiment [5] (setting [7]), 102%.
